Results reported in paper PMC8158791 (ACS Omega, 2021).

Legend:
[1] = test system: chloroquine-sensitive strain 3D7 of Plasmodium falciparum; test: In vitro antimalarial assay; type: cell-based; conditions: for IC50: Plasmodium falciparum, 3D7, 72 h, read-out: IC50 Pf3D7; for selectivity index (SI) Pf3D7: ratio CC50 (VERO)/IC50 (Pf3D7); for activity in CQ-sensitive strain (in words): 3D7
[2] = test system: chloroquine-resistant strain K1 of Plasmodium falciparum; test: In vitro antimalarial assay; type: cell-based; conditions: for IC50: Plasmodium falciparum, K1, 72 h, read-out: IC50 PfK1; for selectivity index (SI) PfK1: ratio CC50 (VERO)/IC50 (PfK1)
[3] = test system: Plasmodium yoelii nigeriensis (a multidrug-resistant) parasite; test: In vivo antimalarial assay in Swiss mice; conditions: for cure on day 28: cured/treated; for survival on day 28: survivors/treated
Summary of the method: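 Multidrug-resistant P. yoelii nigeriensis infection in albino Swiss mice, five per group. Test compound given orally at 100 mg/kg daily × 4 days. Reference: α/β-arteether 7.5 mg/kg × 3 days. Untreated infected controls were included. Parasitaemia was assessed by Giemsa-stained smears, with % suppression on day 4 post infection. Survival and cure were followed to day 28, and MST was recorded.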

VERO cell line = test: Cytotoxicity assay against Vero cell line; type: cell-based, monkey; conditions: read-out: cytotoxicity CC50 in VERO cell line; VERO cells, 72 h, resazurin
[4] = Cytotoxicity assay against Vero cell line; type: cell-based, monkey; conditions: monkey, Vero cells (monkey kidney cell line)
[5] = 100 mg/kg × 4 days, oral, P. yoelii-MDR
[6] = 7.5 mg/kg × 3 days, reference drug

For `CC(C)C[C@@H](CN1CCCCC1)N(C)c1ccnc2cc(Cl)ccc12` [9c, (S)-7-Chloro-N-methyl-N-(4-methyl-1-(piperidin-1-yl)pentan-2-yl)quinolin-4-amine], the IC50 [1] was 0.15 ± 0.14 µM, the “selectivity index (SI) Pf3D7” value [1] was 463 and the IC50 [2] was 0.42 ± 0.23 µM. For the same compound, the “selectivity index (SI) PfK1” value [2] was 166.

For `CCN(CC)C[C@H](Cc1ccccc1)N(C)c1ccnc2cc(C(F)(F)F)ccc12` [10h, (S)-N^1,N^1-Diethyl-N^2-methyl-3-phenyl-N^2-(7-(trifluoromethyl)quinolin-4-yl)propane-1,2-diamine], the “activity in CQ-sensitive strain (in words)” value (shortened to “activity”) [1] was “inactive” and the IC50 [1] was 1.75 ± 0.16 µM.

`CCN(CC)CCCC(C)Nc1ccnc2cc(Cl)ccc12` (centres unmarked) [chloroquine, reference compound] showed an IC50 [2] of 0.795 ± 0.15 µM.

With `CN(c1ccnc2cc(C(F)(F)F)ccc12)[C@@H](Cc1ccccc1)CN1CCCC1` [10g, (S)-N-Methyl-N-(1-phenyl-3-(pyrrolidin-1-yl)propan-2-yl)-7-(trifluoromethyl)quinolin-4-amine] the IC50 [1] was 0.68 ± 0.16 µM, the “selectivity index (SI) Pf3D7” value [1] was 58 and the IC50 [2] was 1.77 µM. The “selectivity index (SI) PfK1” value [2] was 22, the MST ([3]; 100 mg/kg × 4 days, oral) was 7.2 days and the “% suppression on day 4 post infection” value [3, 5] was 62.30%. For the same compound, the “cure on day 28” value ([3]; 100 mg/kg × 4 days, oral) was 0/5 cured and the “survival on day 28” value ([3]; 100 mg/kg × 4 days, oral) was 0/5.

For `CN(c1ccnc2cc(C(F)(F)F)ccc12)[C@@H](Cc1ccccc1)CN1CCOCC1` [10e, (S)-N-Methyl-N-(1-morpholino-3-phenylpropan-2-yl)-7-(trifluoromethyl)quinolin-4-amine], the “activity” value [1] was “inactive” and the IC50 [1] was 3.89 ± 0.5 µM.

In the case of `CC(C)C[C@@H](CN1CCCC1)N(C)c1ccnc2cc(Cl)ccc12` [9d, (S)-7-Chloro-N-methyl-N-(4-methyl-1-(pyrrolidin-1-yl)pentan-2-yl)quinolin-4-amine], the IC50 [1] is reported as 0.08 µM, the “selectivity index (SI) Pf3D7” value [1] is reported as 588 and the IC50 [2] is reported as 0.18 ± 0.15 µM. The “selectivity index (SI) PfK1” value [2] was 261, the MST ([3]; 100 mg/kg × 4 days, oral) was 9.4 days and the “% suppression on day 4 post infection” value [3, 5] was 99.99%. For the same compound, the “cure on day 28” value ([3]; 100 mg/kg × 4 days, oral) was 0/5 cured and the “survival on day 28” value ([3]; 100 mg/kg × 4 days, oral) was 0/5.

With `CN(CCCN1CCCCC1)c1ccnc2cc(Cl)ccc12` [11a, 7-Chloro-N-methyl-N-(3-(piperidin-1-yl)propyl)quinolin-4-amine] the CC50 (VERO cell line) was 107 µM, the IC50 [1] was 0.04 µM and the IC50 [2] was 0.06 ± 0.04 µM. For the same compound, the “selectivity index (SI) PfK1” value [2] was 1782.

With `CC(C)CC(CN1CCOCC1)N(C)c1ccnc2cc(Cl)ccc12` (centres unmarked) [9b, 7-Chloro-N-methyl-N-(4-methyl-1-morpholinopentan-2-yl)quinolin-4-amine] the CC50 (VERO cell line) was 50.8 µM, the IC50 [1] was 1.16 ± 0.26 µM and the “selectivity index (SI) Pf3D7” value [1] was 44. The IC50 [2] was 1.19 ± 0.53 µM and the “selectivity index (SI) PfK1” value [2] was 43.

With `CCO[C@H]1O[C@@H]2O[C@@]3(C)CC[C@H]4[C@H](C)CC[C@@H]([C@H]1C)[C@@]24OO3` [α/β-arteether, reference compound] the “% suppression on day 4 post infection” value [3, 6] was 100%, the MST [3, 6] was over 28 days and the “cure on day 28” value [3, 6] was 5/5 cured. The “survival on day 28” value [3, 6] was 5/5.

For `CN(CCCN1CCCC1)c1ccnc2cc(Cl)ccc12` [11b, 7-Chloro-N-methyl-N-(3-(pyrrolidin-1-yl)propyl)quinolin-4-amine], the CC50 (VERO cell line) was 80.2 µM, the IC50 [1] was 0.19 µM and the “selectivity index (SI) Pf3D7” value [1] was 422. For the same compound, the IC50 [2] was 0.11 ± 0.07 µM, the “selectivity index (SI) PfK1” value [2] was 729 and the MST ([3]; 100 mg/kg × 4 days, oral) was 8.8 days. For the same compound, the “% suppression on day 4 post infection” value [3, 5] was 99.8%, the “cure on day 28” value ([3]; 100 mg/kg × 4 days, oral) was 0/5 cured and the “survival on day 28” value ([3]; 100 mg/kg × 4 days, oral) was 0/5.

In the case of `CC(C)C[C@@H](CN1CCCC1)N(C)c1ccnc2cc(C(F)(F)F)ccc12` [9h, (S)-N-Methyl-N-(4-methyl-1-(pyrrolidin-1-yl)pentan-2-yl)-7-(trifluoromethyl)quinolin-4-amine], the IC50 [1] is reported as 1.24 µM, the “selectivity index (SI) Pf3D7” value [1] is reported as 42 and the IC50 [2] is reported as 1.6 ± 0.91 µM. For the same compound, the “selectivity index (SI) PfK1” value [2] was 33.

For `CN(CCCN1CCOCC1)c1ccnc2cc(C(F)(F)F)ccc12` [11c, N-Methyl-N-(3-morpholinopropyl)-7-(trifluoromethyl)quinolin-4-amine], the IC50 [1] was 0.88 ± 0.28 µM, the “selectivity index (SI) Pf3D7” value [1] was over 227 and the IC50 [2] was 0.82 ± 0.06 µM. For the same compound, the “selectivity index (SI) PfK1” value [2] was over 243.

For `CCN(CC)C[C@H](Cc1ccccc1)N(C)c1ccnc2cc(Cl)ccc12` [10d, (S)-N^2-(7-Chloroquinolin-4-yl)-N^1,N^1-diethyl-N^2-methyl-3-phenylpropane-1,2-diamine], the IC50 [1] was 0.21 ± 0.11 µM, the “selectivity index (SI) Pf3D7” value [1] was 376 and the IC50 [2] was 0.33 ± 0.06 µM. For the same compound, the “selectivity index (SI) PfK1” value [2] was 240.

In the case of `CN(c1ccnc2cc(Cl)ccc12)[C@@H](Cc1ccccc1)CN1CCCC1` [10c, (S)-7-Chloro-N-methyl-N-(1-phenyl-3-(pyrrolidin-1-yl)propan-2-yl)quinolin-4-amine], the IC50 [1] is reported as 0.06 ± 0.16 µM, the “selectivity index (SI) Pf3D7” value [1] is reported as 963 and the IC50 [2] is reported as 0.1 µM. For the same compound, the “selectivity index (SI) PfK1” value [2] was 577, the MST ([3]; 100 mg/kg × 4 days, oral) was 9 days and the “% suppression on day 4 post infection” value [3, 5] was 93.99%. The “cure on day 28” value ([3]; 100 mg/kg × 4 days, oral) was 0/5 cured and the “survival on day 28” value ([3]; 100 mg/kg × 4 days, oral) was 0/5.

In the case of `CN(c1ccnc2cc(Cl)ccc12)[C@@H](Cc1ccccc1)CN1CCCCC1` [10b, (S)-7-Chloro-N-methyl-N-(1-phenyl-3-(piperidin-1-yl)propan-2-yl)quinolin-4-amine], the IC50 [1] is reported as 0.28 ± 0.13 µM, the IC50 [2] is reported as 0.49 ± 0.15 µM and the “selectivity index (SI) PfK1” value [2] is reported as 142.

With `CN(c1ccnc2cc(C(F)(F)F)ccc12)[C@@H](Cc1ccccc1)CN1CCCCC1` [10f, (S)-N-Methyl-N-(1-phenyl-3-(piperidin-1-yl)propan-2-yl)-7-(trifluoromethyl)quinolin-4-amine] the “activity” value [1] was “inactive” and the IC50 [1] was 1.37 ± 0.52 µM.

In the case of `CC(C)C[C@@H](CN1CCOCC1)N(C)c1ccnc2cc(C(F)(F)F)ccc12` [9f, (S)-N-Methyl-N-(4-methyl-1-morpholinopentan-2-yl)-7-(trifluoromethyl)quinolin-4-amine], the IC50 [1] is reported as 2.72 ± 1.44 µM, the “selectivity index (SI) Pf3D7” value [1] is reported as 25 and the IC50 [2] is reported as 2.25 ± 0.77 µM. For the same compound, the “selectivity index (SI) PfK1” value [2] was 30.

With `CCN(CC)C[C@H](CC(C)C)N(C)c1ccnc2cc(Cl)ccc12` [9e, (S)-N^2-(7-Chloroquinolin-4-yl)-N^1,N^1-diethyl-N^2,4-dimethylpentane-1,2-diamine] the IC50 [1] was 0.23 ± 0.1 µM, the “selectivity index (SI) Pf3D7” value [1] was 262 and the IC50 [2] was 0.54 ± 0.03 µM. For the same compound, the “selectivity index (SI) PfK1” value [2] was 112.

For `CN(c1ccnc2cc(Cl)ccc12)[C@@H](Cc1ccccc1)CN1CCOCC1` [10a, (S)-7-Chloro-N-methyl-N-(1-morpholino-3-phenylpropan-2-yl)quinolin-4-amine], the IC50 [1] was 1.2 ± 0.78 µM, the “selectivity index (SI) Pf3D7” value [1] was 28 and the IC50 [2] was 1.38 ± 0.07 µM. The “selectivity index (SI) PfK1” value [2] was 24.

`CN(CCCN1CCCC1)c1ccnc2cc(C(F)(F)F)ccc12` [11d, N-Methyl-N-(3-(pyrrolidin-1-yl)propyl)-7-(trifluoromethyl)quinolin-4-amine] gave a CC50 (VERO cell line) of 78.2 µM, an IC50 [1] of 0.09 ± 0.02 µM and an IC50 [2] of 0.31 ± 0.15 µM. For the same compound, the “selectivity index (SI) PfK1” value [2] was 252, the MST ([3]; 100 mg/kg × 4 days, oral) was 8.8 days and the “% suppression on day 4 post infection” value [3, 5] was 99.85%. The “cure on day 28” value ([3]; 100 mg/kg × 4 days, oral) was 0/5 cured and the “survival on day 28” value ([3]; 100 mg/kg × 4 days, oral) was 0/5.

In the case of `CC(C)C[C@@H](CN1CCCCC1)N(C)c1ccnc2cc(C(F)(F)F)ccc12` [9g, (S)-N-Methyl-N-(4-methyl-1-(piperidin-1-yl)pentan-2-yl)-7-(trifluoromethyl)quinolin-4-amine], the IC50 [1] is reported as 2 ± 0.06 µM, the “selectivity index (SI) Pf3D7” value [1] is reported as 21 and the IC50 [2] is reported as 2.04 ± 0.4 µM. The “selectivity index (SI) PfK1” value [2] was 21.

With `COc1cc([C@@H]2c3cc4c(cc3[C@H](O)[C@H]3COC(=O)[C@H]23)OCO4)cc(OC)c1OC` [Podophyllotoxin, reference compound] the CC50 at 72 h [4] was 4 µM.

With `CCN(CC)C[C@H](CC(C)C)N(C)c1ccnc2cc(C(F)(F)F)ccc12` [9i, (S)-N^1,N^1-diethyl-N^2,4-dimethyl-N^2-(7-(trifluoromethyl)quinolin-4-yl)pentane-1,2-diamine] the IC50 [1] was 3.8 ± 1.05 µM, the “selectivity index (SI) Pf3D7” value [1] was 14 and the IC50 [2] was 2.5 ± 1.03 µM. For the same compound, the “selectivity index (SI) PfK1” value [2] was 21.
